Results as given in ChEMBL document CHEMBL1123641, “Antiulcer agents. 2. Gastric antisecretory, cytoprotective, and metabolic properties of substituted imidazo[1,2-a]pyridines and analogues” (J Med Chem, 1987).
The source made the active and inactive calls. The calls are words filed in the database; no cut-off is given here.

Legend:
Canis familiaris [1] = test: Antisecretory activity in histamine stimulated dogs at 0.1 mg/kg dose administered intravenously; assay type: functional; conditions: Canis lupus familiaris, route intravenous
Method in brief: (§1)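 Adult mongrel dogs with surgically prepared Heidenhain pouches, acid secretion stimulated with histamine. Compound given intravenously (0.1-5 mg/kg range). Acid output reduction is expressed relative to the nondrug-treated control value in the same animal, each dog serving as its own control. Unless noted otherwise, one dog per compound. ED50 is the iv dose reducing acid output to 50% of control.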

Canis familiaris [2] = test: Antisecretory activity in histamine stimulated dogs at 4 mg/kg dose administered orally; assay type: functional; conditions: Canis lupus familiaris, route oral
Method in brief: (§2)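 Heidenhain pouch mongrel dogs, histamine-stimulated acid secretion. Compound given orally at 2–8 mg/kg. Reduction in acid output is relative to the same animal's own nondrug control, since histamine response depends on pouch size. Usually a single dog per compound. Oral ED50 is the dose reducing acid output to 50% of control.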

Canis familiaris [3] = test: Antisecretory activity in histamine stimulated dogs at 8 mg/kg dose administered orally; assay type: functional; conditions: Canis lupus familiaris, route oral; method in brief: as §2
Rattus norvegicus [4] = test: Antisecretory activity in pylorus ligated rats at a 40 mg/kg dose administered intraperitoneally; assay type: functional; conditions: ip, route intraperitoneal
Method in brief: (§3)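 Pylorus-ligated rats, six per compound and eight controls. Compound given intraperitoneally at 40 mg/kg at the time of ligation. Reduction in acid output measured over 4 h.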

Canis familiaris [5] = test: Antisecretory activity in histamine stimulated dogs at 1 mg/kg dose administered intravenously; assay type: functional; conditions: Canis lupus familiaris, route intravenous; method in brief: as §1
Canis familiaris [6] = test: Antisecretory activity in histamine stimulated dogs at 5 mg/kg dose administered orally measured as 50% effective concentration; assay type: functional; conditions: Canis lupus familiaris, route oral; method in brief: as §2
Canis familiaris [7] = test: Antisecretory activity in histamine stimulated dogs at 2 mg/kg dose administered intravenously; assay type: functional; conditions: Canis lupus familiaris, route intravenous; method in brief: as §1
Canis familiaris [8] = test: Antisecretory activity in histamine stimulated dogs at 2 mg/kg dose administered orally; assay type: functional; conditions: Canis lupus familiaris, route oral; method in brief: as §2
Canis familiaris [9] = test: Antisecretory activity in histamine stimulated dogs at 5 mg/kg dose administered intravenously; assay type: functional; conditions: Canis lupus familiaris; route intravenous; method in brief: as §1
Rattus norvegicus [10] = species on record: Rattus norvegicus; test: Cytoprotective activity in rats against the ethyl alcohol stimulated ulcers measured as effective dose; assay type: functional
Method in brief: (§4)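 Rats were dosed orally at 1–30 mg/kg, 30 min before an oral challenge of absolute ethanol. Ethanol-induced gastric lesions were scored 1 h later, and an effective dose was estimated.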

Canis familiaris [11] = test: Antisecretory activity in histamine stimulated dogs following 5 mg/kg i.v. administration.; assay type: functional; conditions: Canis lupus familiaris, route intravenous; method in brief: as §1
Rattus norvegicus [12] = species on record: Rattus norvegicus; test: Cytoprotective activity in rats against the ethyl alcohol stimulated ulcers measured as effective dose; In active; assay type: functional, organism-based; method in brief: as §4
Rattus norvegicus [13] = test: Antisecretory activity in pylorus ligated rats at 40 mg/kg dose administered intraperitoneally; conditions: ip
Canis familiaris [14] = test: The oral dose of cimetidine required to reduce acid output to 50% of control value in histamine stimulated dogs; conditions: Canis lupus familiaris
Rattus norvegicus [15] = species on record: Rattus norvegicus; test: animal or person; conditions: Canis lupus familiaris, in Rattus norvegicus, ip, 4 h
Canis familiaris [16] = species on record: Canis familiaris; conditions: Canis lupus familiaris
Canis familiaris [17] = test: The intravenous dose of cimetidine required to reduce acid output to 50% of control value in histamine stimulated dogs; conditions: Canis lupus familiaris
Canis familiaris [18] = test: percentage inhibition of acid secretion in histamine stimulated dogs at a dose of 0.4 mg/kg; assay type: functional; conditions: Canis lupus familiaris
Canis familiaris [19] = test: percentage inhibition of acid secretion in histamine stimulated dogs at a dose of 0.2 mg/kg; assay type: functional; conditions: Canis lupus familiaris
Canis familiaris [20] = test: percentage inhibition of acid secretion in histamine stimulated dogs at a dose of 0.05 mg/kg; assay type: functional; conditions: Canis lupus familiaris
Canis familiaris [21] = test: Antisecretory activity in histamine stimulated dogs at 5 mg/kg dose administered orally; assay type: functional; conditions: Canis lupus familiaris; route oral; method in brief: as §2
Rattus norvegicus [22] = test: Antisecretory activity in pylorus ligated rats at 40 mg/kg dose administered intraperitoneal; assay type: functional; conditions: ip; method in brief: as §3

Cc1nc2c(OCc3ccccc3)cccn2c1CC#N
inhibition in vivo at 0.1 mg/kg (Canis familiaris [1]): 49% | inhibition in vivo at 4 mg/kg (Canis familiaris [2]): 42% | inhibition in vivo at 8 mg/kg (Canis familiaris [3]): 77% | inhibition in vivo at 40 mg/kg (Rattus norvegicus [4]): 98% | inhibition in vivo at 1 mg/kg (Canis familiaris [5]): 83% | ED50 at 5 mg/kg (Canis familiaris [6]; dose 5 mg/kg): 4.4 mg/kg | inhibition in vivo at 2 mg/kg (Canis familiaris [7]): 95% | inhibition in vivo at 2 mg/kg (Canis familiaris [8]): 20% | ED50 (Canis familiaris [9]): 0.09 mg/kg | ED50 (Rattus norvegicus [10]): 3 mg/kg | inhibition in vivo at 5 mg/kg (Canis familiaris [11]): 99%

CC(=O)Oc1c(C)nc2c(CCc3ccccc3)cccn12
ED50 (Rattus norvegicus [12]): inactive | inhibition in vivo at 40 mg/kg (Rattus norvegicus [4]): 64% | inhibition in vivo at 2 mg/kg (Canis familiaris [7]): 6%

COc1c(C)nc2c(CCc3ccccc3)cccn12
inhibition in vivo at 40 mg/kg (Rattus norvegicus [13]): 45% | inhibition in vivo at 2 mg/kg (Canis familiaris [7]): 0% | ED50 (Rattus norvegicus [10]): 20 mg/kg

CN/C(=N\CCSCc1nc[nH]c1C)NC#N [CIMETIDINE]
ED50 (Canis familiaris [14]): 1.25 mg/kg | ED50 (Rattus norvegicus [15]): 26.1 mg/kg | ED50 (Canis familiaris [16]): inactive | ED50 (Canis familiaris [17]): 0.66 mg/kg

Cc1ccn2c(CC#N)c(C)nc2c1OCc1ccccc1
inhibition in vivo at 4 mg/kg (Canis familiaris [2]): 20% | inhibition in vivo at 8 mg/kg (Canis familiaris [3]): 59% | inhibition in vivo at 0.4 mg/kg (Canis familiaris [18]): 39% | inhibition in vivo at 40 mg/kg (Rattus norvegicus [4]): 99% | inhibition in vivo at 1 mg/kg (Canis familiaris [5]): 74% | ED50 (Canis familiaris [6]): 7.8 mg/kg | inhibition in vivo at 0.2 mg/kg (Canis familiaris [19]): 1% | inhibition in vivo at 2 mg/kg (Canis familiaris [7]): 90% | inhibition in vivo at 2 mg/kg (Canis familiaris [8]): 8% | ED50 (Canis familiaris [9]): 0.53 mg/kg | ED50 (Rattus norvegicus [10]): 13 mg/kg

Cc1nc2c(OCc3ccccc3)cccn2c1N
inhibition in vivo at 0.1 mg/kg (Canis familiaris [1]): 55% | inhibition in vivo at 0.05 mg/kg (Canis familiaris [20]): 15% | inhibition in vivo at 4 mg/kg (Canis familiaris [2]): 74% | inhibition in vivo at 8 mg/kg (Canis familiaris [3]): 96% | inhibition in vivo at 40 mg/kg (Rattus norvegicus [4]): 99% | inhibition in vivo at 0.2 mg/kg (Canis familiaris [19]): 41% | inhibition in vivo at 2 mg/kg (Canis familiaris [7]): 97% | inhibition in vivo at 2 mg/kg (Canis familiaris [8]): 50% | ED50 (Canis familiaris [9]): 0.1 mg/kg | ED50 (Canis familiaris [21]): 2 mg/kg | ED50 (Rattus norvegicus [10]): 6 mg/kg

Cc1nc2cccc(CCc3ccccc3)n2c1N
inhibition in vivo at 40 mg/kg (Rattus norvegicus [22]): 40% | ED50 (Rattus norvegicus [10]): 14 mg/kg
